{"source": "ChEMBL document CHEMBL1125206", "about": "“Modification of the enkephalin \"message\" with an artificial polycationic C-terminus” (J Med Chem, 1991)", "key": {"[1]": {"species": "Cavia porcellus", "assay": "Inhibition of electrically evoked contractions in guinea pig ileum at 10e-6 M with cocktail comprised of 10 uM thiophan, and 10 mM L-leucylleucine.", "format": "functional", "method_in_brief": "(§1)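 Isolated guinea pig ileum, electrically stimulated; inhibition of evoked contractions by compound (HCl salt) at 10⁻⁶ M final. Only tissues responding to 10⁻⁷ M morphine reference were used. Values are the average of two or three experiments.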"}, "[2]": {"species": "Cavia porcellus", "assay": "The compound was tested for inhibition of electrically evoked contractions in guinea pig ileum with bestatin at 10e-6 M conc.", "format": "functional", "method_in_brief": "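Guinea pig ileum, electrically stimulated. Compound at 10⁻⁶ M final concentration, scored as inhibition of evoked contractions. Tissues were qualified with a morphine response at 10⁻⁷ M. Values are the average of two or three experiments. Compounds tested as HCl salts.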"}, "[3]": {"biological_target": "Mu-type opioid receptor (Cavia porcellus, UniProt P97266)", "sequence (P97266 whole entry)": "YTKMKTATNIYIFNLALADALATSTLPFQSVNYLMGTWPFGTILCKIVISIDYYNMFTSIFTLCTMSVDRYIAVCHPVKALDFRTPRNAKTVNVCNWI", "assay": "The compound was tested for binding activity towards opioid receptor mu in guinea pig brain membranes.", "format": "cell membranes", "method_in_brief": "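Competitive radioligand binding used male Hartley guinea pig brain membranes at 25 °C in 100 mM NaCl, with 0.5 nM [³H]naloxone (final) for μ sites. Compounds were tested as HCl salts. Data come from single duplicate experiments or are mean ± SEM of three experiments run in duplicate.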"}, "[4]": {"species": "Cavia porcellus", "assay": "Inhibition of electrically evoked contractions in guinea pig ileum at 10e-6 M conc. with cocktail comprised of 10 uM bestatin, 10 uM captopril, 0.3 uM thiophan, and 10 mM L-leucylleucine.", "format": "functional", "method_in_brief": "as §1"}, "[5]": {"biological_target": "Kappa-type opioid receptor (Cavia porcellus, UniProt P41144)", "sequence (P41144 whole entry)": "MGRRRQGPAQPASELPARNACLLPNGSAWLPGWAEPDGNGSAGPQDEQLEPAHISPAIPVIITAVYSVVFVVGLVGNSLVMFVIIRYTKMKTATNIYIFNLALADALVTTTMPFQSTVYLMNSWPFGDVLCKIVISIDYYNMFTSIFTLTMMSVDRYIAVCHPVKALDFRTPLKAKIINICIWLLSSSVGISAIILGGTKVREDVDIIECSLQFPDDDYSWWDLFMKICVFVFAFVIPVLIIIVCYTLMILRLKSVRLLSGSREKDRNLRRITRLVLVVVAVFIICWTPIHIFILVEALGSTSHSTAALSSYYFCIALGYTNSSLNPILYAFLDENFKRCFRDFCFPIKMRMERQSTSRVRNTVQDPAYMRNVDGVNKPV", "assay": "The compound was tested for binding activity towards opioid receptor kappa in guinea pig brain membranes.", "format": "cell membranes", "method_in_brief": "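Guinea pig brain membranes (male Hartley) in competitive radioligand displacement at 25 °C with 100 mM NaCl. κ sites were labelled with 1 nM (-)-[³H]EKC (final), with 500 nM DADLE and 20 nM sufentanil masking other sites. Compounds were tested as HCl salts. Values are single experiments in duplicate or mean ± SEM of three experiments in duplicate.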"}, "[6]": {"species": "Cavia porcellus", "assay": "The compound was tested for inhibition of electrically evoked contractions in guinea pig ileum with bestatin at 10e-6 M", "format": "functional", "method_in_brief": "as §1"}}, "note": "pKi: −log10 of the molar value. Starred links: 1 amine or outer side, 2 acyl side, 3 side chain; linkers in the order of their positions; H or OH if unused. Residues, ends and D or L forms follow the SMILES beside them. Ethylenediamine = C(CN[*:2])N[*:1]; GABA = NCCCC(=O)O", "data": [{"smiles": "NCCCC(=O)NCCN(CCNC(=O)CCCN)C(=O)CCCN", "values": [{"measurement": "Inhibition", "setting": "[1]", "value": 0, "unit": "%"}, {"measurement": "inhibition at 1 µM", "setting": "[2]", "value": 0, "unit": "%"}]}, {"smiles": "NCCCC(=O)NCCNC(=O)[C@H](Cc1ccccc1)NC(=O)CNC(=O)CNC(=O)[C@@H](N)Cc1ccc(O)cc1", "note": "(H-YGGF-{Ethylenediamine-GABA})", "values": [{"measurement": "pKi", "setting": "[3]", "value": 4.78}, {"measurement": "inhibition at 1 µM", "setting": "[2]", "value": 29.5, "unit": "%"}, {"measurement": "Inhibition", "setting": "[4]", "value": 28.5, "unit": "%"}, {"measurement": "pKi", "setting": "[5]", "value": 4.44}]}, {"smiles": "NCCCC(=O)NCCCN(CCCNC(=O)[C@H](Cc1ccccc1)NC(=O)CNC(=O)CNC(=O)[C@@H](N)Cc1ccc(O)cc1)C(=O)CCCN", "note": "(HELM PEPTIDE1{Y.G.G.F.[NCCCC(=O)NCCCN(CCCN[*:1])C(=O)CCCN]}$$$$V2.0)", "values": [{"measurement": "inhibition at 1 µM", "setting": "[6]", "value": 13, "unit": "%"}, {"measurement": "Inhibition", "setting": "[1]", "value": 12.5, "unit": "%"}, {"measurement": "pKi", "setting": "[3]", "value": 5.14}, {"measurement": "pKi", "setting": "[5]", "value": 5.26}]}, {"smiles": "NCCCC(=O)NCCN(CCN(CCNC(=O)[C@H](Cc1ccccc1)NC(=O)CNC(=O)CNC(=O)[C@@H](N)Cc1ccc(O)cc1)C(=O)CCCN)C(=O)CCCN", "note": "(HELM PEPTIDE1{Y.G.G.F.[NCCCC(=O)NCCN(CCN(CCN[*:1])C(=O)CCCN)C(=O)CCCN]}$$$$V2.0)", "values": [{"measurement": "Inhibition", "setting": "[1]", "value": 9, "unit": "%"}, {"measurement": "pKi", "setting": "[3]", "value": 5.17}, {"measurement": "pKi", "setting": "[5]", "value": 5.43}]}, {"smiles": "NCCCC(=O)NCCN(CCNC(=O)[C@H](Cc1ccccc1)NC(=O)CNC(=O)CNC(=O)[C@@H](N)Cc1ccc(O)cc1)C(=O)CCCN", "note": "(HELM PEPTIDE1{Y.G.G.F.[NCCCC(=O)NCCN(CCN[*:1])C(=O)CCCN]}$$$$V2.0)", "values": [{"measurement": "pKi", "setting": "[3]", "value": 4.84}, {"measurement": "inhibition at 1 µM", "setting": "[2]", "value": 13.5, "unit": "%"}, {"measurement": "Inhibition", "setting": "[4]", "value": 17.5, "unit": "%"}, {"measurement": "pKi", "setting": "[5]", "value": 5.06}]}, {"smiles": "CC[C@H](C)[C@H](NC(=O)[C@H](CCCNC(=N)N)NC(=O)[C@H](CCCNC(=N)N)NC(=O)[C@H](CC(C)C)NC(=O)[C@H](Cc1ccccc1)NC(=O)CNC(=O)CNC(=O)[C@@H](N)Cc1ccc(O)cc1)C(=O)N[C@@H](CCCNC(=N)N)C(=O)N1CCC[C@H]1C(=O)N[C@@H](CCCCN)C(=O)N[C@@H](CC(C)C)C(=O)N[C@@H](CCCCN)C(=O)O", "note": "[ANALOG OF DYNORPHIN A]", "values": [{"measurement": "pKi", "setting": "[3]", "value": 7.30}, {"measurement": "pKi", "setting": "[5]", "value": 8.44}]}]}
